# Active and inactive are the calls of the source. The calls are words filed in the database; no cut-off is given here.
# Tests used:
# [1] = system: Staphylococcus epidermidis; test: Antibacterial activity against Staphylococcus epidermidis ATCC 12228 after 18 hrs by twofold serial agar dilution technique; format: functional; conditions: ATCC 12228, 18 h
# Summary of the method: (§1)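 Twofold serial agar dilution on Mueller–Hinton II agar, following CLSI guidelines. Compounds were dissolved in methanol or DMSO and tested at final agar concentrations of 3.125–400 µg/mL. Final inoculum was 10^4 CFU/mL.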
# Staphylococcus aureus [2] = test: Antibacterial activity against Staphylococcus aureus NCTC 4163 after 18 hrs by twofold serial agar dilution technique; format: functional; conditions: NCTC 4163, 18 h; summary of the method: as §1
# Enterococcus hirae [3] = test: Antibacterial activity against Enterococcus hirae ATCC 10541 after 18 hrs by twofold serial agar dilution technique; format: functional; conditions: ATCC 10541, 18 h
# Micrococcus luteus [4] = test: Antibacterial activity against Micrococcus luteus ATCC 10240 after 18 hrs by twofold serial agar dilution technique; format: functional; conditions: ATCC 10240, 18 h
# Bacillus cereus [5] = test: Antibacterial activity against Bacillus cereus ATCC 11778 after 18 hrs by twofold serial agar dilution technique; format: functional; conditions: ATCC 11778, 18 h
# Staphylococcus aureus [6] = test: Antibacterial activity against Staphylococcus aureus ATCC 29213 after 18 hrs by twofold serial agar dilution technique; format: functional; conditions: ATCC 29213, 18 h; summary of the method: as §1
# Staphylococcus aureus [7] = test: Antibacterial activity against Staphylococcus aureus ATCC 25923 after 18 hrs by twofold serial agar dilution technique; format: functional; conditions: ATCC 25923, 18 h; summary of the method: as §1
# Bacillus subtilis [8] = test: Antibacterial activity against Bacillus subtilis ATCC 6633 after 18 hrs by twofold serial agar dilution technique; format: functional; conditions: ATCC 6633, 18 h
# Staphylococcus aureus [9] = test: Antibacterial activity against Staphylococcus aureus ATCC 6538 after 18 hrs by twofold serial agar dilution technique; format: functional; conditions: ATCC 6538, 18 h; summary of the method: as §1
# Micrococcus luteus [10] = test: Antibacterial activity against Micrococcus luteus ATCC 9341 after 18 hrs by twofold serial agar dilution technique; format: functional; conditions: ATCC 9341, 18 h
# [11] = system: Staphylococcus epidermidis; test: Antibacterial activity against methicillin-resistant Staphylococcus epidermidis clinical isolate 315/08 after 18 hrs by twofold serial agar dilution technique; format: functional; conditions: clinical isolate 315/08, 18 h
# Summary of the method: (§2)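 Clinical isolates came from patients in Warsaw Medical University Hospitals and were classed as methicillin-susceptible or -resistant. MIC was determined by twofold serial agar dilution on Mueller–Hinton II agar (CLSI), 3.125–400 µg/mL in agar, with compounds in methanol or DMSO. Inoculum was 10^4 CFU/mL and plates were read after 18 h at 35 °C.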
# [12] = system: Staphylococcus epidermidis; test: Antibacterial activity against methicillin-resistant Staphylococcus epidermidis clinical isolate 316/08 after 18 hrs by twofold serial agar dilution technique; format: functional; conditions: clinical isolate 316/08, 18 h; summary of the method: as §2
# [13] = system: Staphylococcus epidermidis; test: Antibacterial activity against methicillin-resistant Staphylococcus epidermidis clinical isolate 318/08 after 18 hrs by twofold serial agar dilution technique; format: functional; conditions: clinical isolate 318/08, 18 h; summary of the method: as §2
# [14] = system: Staphylococcus epidermidis; test: Antibacterial activity against methicillin-resistant Staphylococcus epidermidis clinical isolate 341/09 after 18 hrs by twofold serial agar dilution technique; format: functional; conditions: clinical isolate 341/09, 18 h; summary of the method: as §2
# [15] = system: Staphylococcus epidermidis; test: Antibacterial activity against methicillin-resistant Staphylococcus epidermidis clinical isolate 343/09 after 18 hrs by twofold serial agar dilution technique; format: functional; conditions: clinical isolate 343/09, 18 h; summary of the method: as §2
# [16] = system: Staphylococcus epidermidis; test: Antibacterial activity against methicillin-resistant Staphylococcus epidermidis clinical isolate 340/09 after 18 hrs by twofold serial agar dilution technique; format: functional; conditions: clinical isolate 340/09, 18 h; summary of the method: as §2
# [17] = system: Staphylococcus epidermidis; test: Antibacterial activity against methicillin-resistant Staphylococcus epidermidis clinical isolate 317/08 after 18 hrs by twofold serial agar dilution technique; format: functional; conditions: clinical isolate 317/08, 18 h; summary of the method: as §2
# [18] = system: Staphylococcus epidermidis; test: Antibacterial activity against methicillin-resistant Staphylococcus epidermidis clinical isolate 342/09 after 18 hrs by twofold serial agar dilution technique; format: functional; conditions: clinical isolate 342/09, 18 h; summary of the method: as §2
# [19] = system: Staphylococcus epidermidis; test: Antibacterial activity against methicillin-resistant Staphylococcus epidermidis clinical isolate 377/09 after 18 hrs by twofold serial agar dilution technique; format: functional; conditions: clinical isolate 377/09, 18 h; summary of the method: as §2
# [20] = Cytotoxicity against human MT4 cells after 96 hrs by MTT assay; format: cell-based
# [21] = system: Staphylococcus epidermidis; test: Antibacterial activity against methicillin-resistant Staphylococcus epidermidis clinical isolate 311/08 after 18 hrs by twofold serial agar dilution technique; format: functional; conditions: clinical isolate 311/08, 18 h; summary of the method: as §2
# [22] = system: Human immunodeficiency virus 1; test: Antiviral activity against HIV1 infected in human MT4 cells assessed as virus-induced cytopathogenicity after 4 days by MTT assay; format: functional, organism-based; conditions: Human immunodeficiency virus 1, MT4, 96 h
# Candida albicans [23] = test: Antifungal activity against Candida albicans ATCC 10231 at 400 ug/disc after 18 hrs by disc diffusion method; format: functional, organism-based
# Summary of the method: (§3)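 Yeasts tested by disc diffusion (CLSI) on RPMI agar with 2% glucose; 9 mm paper discs bearing 400 µg compound from methanol or DMSO solution; inhibition zone diameter read after 18 h at 35 °C.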
# Pseudomonas aeruginosa [24] = test: Antibacterial activity against Pseudomonas aeruginosa NCTC 6749 at 400 ug/disc after 18 hrs by disc diffusion method; format: functional, organism-based
# Summary of the method: (§4)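 Disc diffusion per CLSI on Mueller–Hinton II agar; 9 mm paper discs loaded from methanol or DMSO solutions to 400 µg per disc, dried; growth inhibition zone diameter read after 18 h at 35 °C.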
# Staphylococcus aureus [25] = test: Antibacterial activity against Staphylococcus aureus ATCC 25923 at 400 ug/disc after 18 hrs by disc diffusion method; format: functional; summary of the method: as §4
# Candida parapsilosis = test: Antifungal activity against Candida parapsilosis ATCC 22019 at 400 ug/disc after 18 hrs by disc diffusion method; format: functional, organism-based; summary of the method: as §3
# Escherichia coli [26] = test: Antibacterial activity against Escherichia coli ATCC 10538 at 400 ug/disc after 18 hrs by disc diffusion method; format: functional, organism-based; summary of the method: as §4
# Staphylococcus aureus [27] = test: Antibacterial activity against Staphylococcus aureus ATCC 6538 at 400 ug/disc after 18 hrs by disc diffusion method; format: functional; summary of the method: as §4
# [28] = system: Staphylococcus epidermidis; test: Antibacterial activity against Staphylococcus epidermidis ATCC 12228 at 400 ug/disc after 18 hrs by disc diffusion method; format: functional; summary of the method: as §4
# Pseudomonas aeruginosa [29] = test: Antibacterial activity against Pseudomonas aeruginosa ATCC 15442 at 400 ug/disc after 18 hrs by disc diffusion method; format: functional, organism-based; summary of the method: as §4
# Micrococcus luteus [30] = test: Antibacterial activity against Micrococcus luteus ATCC 10240 at 400 ug/disc after 18 hrs by disc diffusion method; format: functional; conditions: ATCC 10240, 18 h, read-out: DIZ; summary of the method: as §4
# Bacillus cereus [31] = test: Antibacterial activity against Bacillus cereus ATCC 11778 at 400 ug/disc after 18 hrs by disc diffusion method; format: functional; summary of the method: as §4
# Proteus vulgaris = test: Antibacterial activity against Proteus vulgaris NCTC 4635 at 400 ug/disc after 18 hrs by disc diffusion method; format: functional, organism-based; summary of the method: as §4
# Escherichia coli [32] = test: Antibacterial activity against Escherichia coli NCTC 8196 at 400 ug/disc after 18 hrs by disc diffusion method; format: functional, organism-based; summary of the method: as §4
# [33] = system: Bordetella bronchiseptica; test: Antibacterial activity against Bordetella bronchiseptica ATCC 4617 at 400 ug/disc after 18 hrs by disc diffusion method; format: functional, organism-based; summary of the method: as §4
# Staphylococcus aureus [34] = test: Antibacterial activity against Staphylococcus aureus ATCC 29213 at 400 ug/disc after 18 hrs by disc diffusion method; format: functional; summary of the method: as §4
# Staphylococcus aureus [35] = test: Antibacterial activity against Staphylococcus aureus NCTC 4163 at 400 ug/disc after 18 hrs by disc diffusion method; format: functional; summary of the method: as §4
# Escherichia coli [36] = test: Antibacterial activity against Escherichia coli ATCC 25922 at 400 ug/disc after 18 hrs by disc diffusion method; format: functional, organism-based; summary of the method: as §4
# Candida albicans [37] = test: Antifungal activity against Candida albicans ATCC 90028 at 400 ug/disc after 18 hrs by disc diffusion method; format: functional, organism-based; summary of the method: as §3
# Pseudomonas aeruginosa [38] = test: Antibacterial activity against Pseudomonas aeruginosa ATCC 27853 at 400 ug/disc after 18 hrs by disc diffusion method; format: functional, organism-based; summary of the method: as §4
# Micrococcus luteus [39] = test: Antibacterial activity against Micrococcus luteus ATCC 9341 at 400 ug/disc after 18 hrs by disc diffusion method; format: functional; summary of the method: as §4
# Bacillus subtilis [40] = test: Antibacterial activity against Bacillus subtilis ATCC 6633 at 400 ug/disc after 18 hrs by disc diffusion method; format: functional; conditions: ATCC 6633, 18 h, read-out: DIZ; summary of the method: as §4
# Enterococcus hirae [41] = test: Antibacterial activity against Enterococcus hirae ATCC 10541 at 400 ug/disc after 18 hrs by disc diffusion method; format: functional; summary of the method: as §4
compound,measurement,setting,value
O=C(O)c1cn(C2CC2)c2cc(N3CCNCC3)c(F)cc2c1=O [CIPROFLOXACIN],MIC,[1],0.5 µg/mL
same,MIC,Staphylococcus aureus [2],0.5 µg/mL
same,MIC,Enterococcus hirae [3],4 µg/mL
same,MIC,Micrococcus luteus [4],1 µg/mL
same,MIC,Bacillus cereus [5],0.5 µg/mL
same,MIC,Staphylococcus aureus [6],0.5 µg/mL
same,MIC,Staphylococcus aureus [7],0.5 µg/mL
same,MIC,Bacillus subtilis [8],< 0.125 µg/mL
same,MIC,Staphylococcus aureus [9],0.5 µg/mL
same,MIC,Micrococcus luteus [10],2 µg/mL
Nc1ncnn1/C(S)=N/C1CCCCC1,MIC,[11],12.5 µg/mL
same,MIC,[12],25 µg/mL
same,MIC,[13],12.5 µg/mL
same,MIC,[14],25 µg/mL
same,MIC,[15],12.5 µg/mL
same,MIC,[16],12.5 µg/mL
same,MIC,[17],25 µg/mL
same,MIC,[18],25 µg/mL
same,MIC,[19],25 µg/mL
same,CC50 at 96 h,[20],> 100 µM
same,MIC,[21],25 µg/mL
same,EC50,[22],> 100 µM
Cc1ccc(NC(=S)Nc2nc[nH]n2)cc1,diameter of the inhibition zone (DIZ),Candida albicans [23],inactive
same,diameter of the inhibition zone (DIZ),Pseudomonas aeruginosa [24],inactive
same,diameter of the inhibition zone (DIZ),Staphylococcus aureus [25],inactive
same,diameter of the inhibition zone (DIZ),Candida parapsilosis,inactive
same,diameter of the inhibition zone (DIZ),Escherichia coli [26],inactive
same,diameter of the inhibition zone (DIZ),Staphylococcus aureus [27],inactive
same,diameter of the inhibition zone (DIZ),[28],inactive
same,CC50 at 96 h,[20],59 µM
same,diameter of the inhibition zone (DIZ),Pseudomonas aeruginosa [29],inactive
same,zone of inhibition at 400 µg/disc,Micrococcus luteus [30],12 mm
same,diameter of the inhibition zone (DIZ),Bacillus cereus [31],inactive
same,diameter of the inhibition zone (DIZ),Proteus vulgaris,inactive
same,diameter of the inhibition zone (DIZ),Escherichia coli [32],inactive
same,diameter of the inhibition zone (DIZ),[33],inactive
same,diameter of the inhibition zone (DIZ),Staphylococcus aureus [34],inactive
same,diameter of the inhibition zone (DIZ),Staphylococcus aureus [35],inactive
same,diameter of the inhibition zone (DIZ),Escherichia coli [36],inactive
same,diameter of the inhibition zone (DIZ),Candida albicans [37],inactive
same,diameter of the inhibition zone (DIZ),Pseudomonas aeruginosa [38],inactive
same,EC50,[22],> 50 µM
same,diameter of the inhibition zone (DIZ),Micrococcus luteus [39],inactive
same,zone of inhibition at 400 µg/disc,Bacillus subtilis [40],13 mm
same,diameter of the inhibition zone (DIZ),Enterococcus hirae [41],inactive
S=C(Nc1ccc(Cl)c(Cl)c1)Nc1nc[nH]n1,CC50 at 96 h,[20],47 µM
same,EC50,[22],> 47 µM
